{
  "source": "paper PMC7900901",
  "about": "(SLAS discovery : advancing life sciences R & D, 2017)",
  "format_in_all_cases": "biochemical",
  "key": {"human TDP1 [1]": {"target": "T1, human TDP1 (Homo sapiens, UniProt Q9NUW8)", "T1 sequence (Q9NUW8 whole entry)": "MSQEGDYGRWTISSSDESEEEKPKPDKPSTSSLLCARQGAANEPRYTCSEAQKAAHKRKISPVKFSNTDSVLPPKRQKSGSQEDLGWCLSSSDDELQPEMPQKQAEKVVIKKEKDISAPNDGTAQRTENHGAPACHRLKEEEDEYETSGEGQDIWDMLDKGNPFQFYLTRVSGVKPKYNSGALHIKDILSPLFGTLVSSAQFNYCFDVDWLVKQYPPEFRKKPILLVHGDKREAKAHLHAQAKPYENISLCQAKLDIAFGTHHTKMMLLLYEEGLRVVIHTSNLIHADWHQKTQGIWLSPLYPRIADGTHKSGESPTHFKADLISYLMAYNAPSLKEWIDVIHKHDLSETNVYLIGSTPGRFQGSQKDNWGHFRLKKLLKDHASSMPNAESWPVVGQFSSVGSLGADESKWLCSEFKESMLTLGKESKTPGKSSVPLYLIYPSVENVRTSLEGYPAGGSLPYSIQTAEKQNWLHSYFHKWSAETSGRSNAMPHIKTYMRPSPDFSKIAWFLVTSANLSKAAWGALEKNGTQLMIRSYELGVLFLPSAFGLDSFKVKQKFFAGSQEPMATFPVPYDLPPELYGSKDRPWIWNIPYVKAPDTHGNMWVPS", "assay": "Reversibility of inhibition by preincubation and rapid dilution", "conditions": "for Recovery of the uninhibited control rate: after preincubation with compound for 1 h, rapid dilution; for Reversibility of inhibition: preincubation at 10X IC50 for 1 h, 100-fold dilution"}, "human TDP1 [2]": {"target": "T1, human TDP1", "assay": "Mechanism of inhibition, substrate/inhibitor matrix", "summary_of_the_method": "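Full-length TDP1 was preincubated with test compound on ice for 1 h. Then eosin/TAMRA FRET substrate was added, […] twofold dilutions from 2.25 to 0.035 μM, with three inhibitor levels plus a no-inhibitor control. Final TDP1 was 500 pM in PBS pH 8.0 buffer. Eosin fluorescence (ex 525/em 545 nm) was read over about 1 h at 28 °C. Rate versus substrate data were fitted to competitive, noncompetitive (pure and mixed) and uncompetitive models, with the best fit chosen by Akaike's Information Criterion.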"}, "human TDP1 [3]": {"target": "T1, human TDP1", "assay": "Continuous FRET assay, IC50 determination of inhibitors of TDP1"}, "[4]": {"conditions": "500 pM TDP1, 1.5 μM FRET substrate, 1 h preincubation"}},
  "note": "Entries after “also recorded” stand apart in the source; their conditions may differ. Like-named read-outs stand apart in the source and are kept apart here.",
  "data": [
    {"smiles": "CC(C)=CCC12OC1(O)C(=O)c1c(O)cccc1C2=O", "note": "(centres unmarked) [2,3-epoxy-8-hydroxy-lapachol]", "values": [
      {"measurement": "Recovery of the uninhibited control rate", "setting": "human TDP1 [1]", "value": 90, "unit": "%"},
      {"measurement": "Reversibility of inhibition", "setting": "human TDP1 [1]", "value": "fully reversible"},
      {"measurement": "Mechanism of inhibition", "setting": "human TDP1 [2]; inhibitor at 0, 6.6, 20 and 60 μM, Akaike's Information Criterion", "value": "mixed-type noncompetitive mechanism"},
      {"measurement": "Ki", "setting": "human TDP1 [2]; read-out: Kie (inhibition constant for TDP1 alone), mixed noncompetitive model", "value": "40.9 ± 14.1", "unit": "µM"}
    ]},
    {"smiles": "O=C(O)C1=CC(=C(c2ccc(O)c(C(=O)O)c2)c2ccc(O)c(C(=O)O)c2)C=CC1=O", "note": "[Aurintricarboxylic acid, reference compound]", "values": [
      {"measurement": "Recovery of the uninhibited control rate", "setting": "human TDP1 [1]", "value": 90, "unit": "%"}
    ]},
    {"smiles": "CC(=O)Oc1ccc2ccc(=O)oc2c1OC(C)=O", "note": "[Daphnetin diacetate]", "values": [
      {"measurement": "IC50", "setting": "human TDP1 [3]", "value": "1.1 ± 0.2", "unit": "µM"}
    ]},
    {"smiles": "C[C@@]12CCC(=O)c3coc(c31)C(=O)c1cc3c(O)ccc(OS(=O)(=O)O)c3cc12.[Na+]", "note": "[Halenaquinol sulfate]", "values": [
      {"measurement": "IC50", "setting": "human TDP1 [3]; [4]", "value": "24 ± 1.1", "unit": "µM"},
      {"measurement": "Reversibility of inhibition", "setting": "human TDP1 [1]", "value": "irreversibly inhibited TDP1; also recorded: irreversibly inhibiting TDP1"}
    ]},
    {"smiles": "C[C@@]12CCC(=O)c3coc(c31)C(=O)c1cc3c(cc12)C(=O)C=CC3=O", "note": "[Halenaquinone]", "values": [
      {"measurement": "IC50", "setting": "human TDP1 [3]; [4]", "value": "26 ± 1", "unit": "µM"},
      {"measurement": "Reversibility of inhibition", "setting": "human TDP1 [1]", "value": "irreversibly inhibited TDP1; also recorded: irreversibly inhibiting TDP1"},
      {"measurement": "Reversibility of inhibition", "setting": "human TDP1 [1]; listed as Halenoquinone", "value": "irreversible inhibition"}
    ]},
    {"smiles": "C[C@H](O)C#CC#CC#CC#CCCCCCCCC(=O)O", "note": "[Minquartynoic acid]", "values": [
      {"measurement": "IC50", "setting": "human TDP1 [3]", "value": "52 ± 1", "unit": "µM"}
    ]},
    {"smiles": "C[C@@]12CCCc3coc(c31)C(=O)c1cc3c(cc12)C(=O)C=CC3=O", "note": "[Xestoquinone]", "values": [
      {"measurement": "IC50", "setting": "human TDP1 [3]", "value": "93 ± 1.1", "unit": "µM"}
    ]},
    {"smiles": "COC[C@H]1OC(=O)c2coc3c2[C@@]1(C)C1=C(C3=O)[C@@H]2CCC(=O)[C@@]2(C)C[C@H]1OC(C)=O", "note": "[wortmannin, reference compound]", "values": [
      {"measurement": "Inhibition of TDP1", "setting": "human TDP1 [3]; concentrations up to 500 μM", "value": "unable to inhibit TDP1; also recorded: did not inhibit TDP1"}
    ]}
  ]
}
